The target of data set [1] is Alpha-synuclein (Homo sapiens) (UniProt P37840). Put plainly: Inhibition of alpha-Synuclein (unknown origin) aggregation at compound to protein molar ratio of 5:1 incubated for 36 hrs under shaking condition and measured every 6 hrs by Thioflavin T based fluorescence assay relative to control. As to conditions: concentration not given here. Put shortly:
(§1)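 Wells held 80 µM α-syn, 50 µM ThT (from 5 mM stock in glycine-NaOH pH 8.0), 80–400 µM compound, saline Tris buffer and a teflon ball. Shaken at 100 rpm, 37 °C, 36 h. Fluorescence (ex 460/em 500 nm) read every 6 h, triplicates. Protein-only wells set 100% aggregation. Percent inhibition taken at end; t50 is the shift in h of the aggregation midpoint.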

The target is the same in data set [2]. Put plainly: Inhibition of alpha-Synuclein (unknown origin) aggregation at compound to protein molar ratio of 1:1 incubated for 36 hrs under shaking condition and measured every 6 hrs by Thioflavin T based fluorescence assay relative to control. The conditions noted are these: concentration not given here. Put shortly: as §1
Data set [3] shares this target. The data set can be described thus: Inhibition of alpha-Synuclein (unknown origin) aggregation assessed as time difference in midpoint of aggregation at compound to protein molar ratio of 1:1 incubated for 36 hrs under shaking condition and measured every 6 hrs by Thioflavin T based fluorescence assay relative to control. Put shortly:
as §1

Data set [4] is described as follows: Toxicity in mouse primary midbrain culture assessed as change in tyrosine hydroxylase positive dopamine neuron at 0.5 uM. Type of data set: tissue-based. Put shortly:
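Primary embryonic mouse midbrain cultures given sonicated mouse α-syn PFFs (2.5 µg/mL final) on DIV8. Compound, 0.1% DMSO vehicle or 50 ng/mL GDNF added ~15 min later. Fixed DIV15, immunostained for TH and pSer129-α-syn, DAPI nuclei. Nine fields per well imaged at 10×. TH+ neurons with/without pSyn aggregates counted. ≥3 independent cultures, ≥3 wells each. Randomized-block ANOVA with Benjamini-Krieger-Yekutieli correction, mean ± SD.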

Data set [5] has as its target Alpha-synuclein (Homo sapiens) (UniProt P37840). The data set can be described thus: Binding affinity to alpha-Synuclein (unknown origin) at compound to protein molar ratio of 5:1 incubated for 3 hrs by mass spectroscopy analysis. The method, boiled down:
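α-Syn (10 µM) in 10 mM ammonium acetate. Compound (100 µM, in methanol) added at 5:1 ligand:protein and kept 3 h at rt. Positive-mode HRESIMS, calibrated with sodium trifluoroacetate. Spectra inspected for extra peaks of protein–ligand complexes; scored yes/no.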

For another data set, the system named is HEK293. The data set can be described thus: Cytotoxicity against human HEK293 cells measured after 72 hrs by resazurin assay. Type of data set: toxicity, cell-based. As to conditions: hek293, 72 h. Put shortly: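 HEK293 cells, 2000 per well, exposed to compound for 72 h at 37 °C. Medium then swapped for 44 µM resazurin for 6 h and fluorescence read. Viability referenced to 40 µM puromycin (positive) and 0.4% DMSO (negative). IC50 by curve fitting.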
Background: Resazurin is reduced to fluorescent resorufin, in cell work by metabolically active cells.

The test system of data set [6] is Staphylococcus aureus. The data set can be described thus: Antibacterial activity against methicillin-resistant Staphylococcus aureus ATCC 43300 assessed as inhibition of bacterial growth measured after 18 hrs by resazurin based fluorescent plate reader. Type of data set: functional, organism-based. As to conditions: ATCC 43300, 18 h. The method, boiled down: (§2)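 Broth microdilution in lysogeny broth; overnight culture (16-18 h, 37.5 °C) adjusted to 5 × 10^5 CFU/mL inoculum. DMSO stocks serially diluted 1:2 (ten-fold series); fusidic acid positive and 5% DMSO negative controls. Plates shaken at 100 rpm, 18 h at 37.5 °C, then 704 µM resazurin added (stock), further 1 h; fluorescence ex 544/em 590 nm.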

A short description of data set [7]: Selectivity index, ratio of IC50 for cytotoxicity against human HEK293 cells to IC50 for antiplasmodial activity against Plasmodium falciparum 3D7. Type of data set: toxicity, cell-based. The conditions noted are these: read-out: Ratio IC50.
The target in data set [8] is Alpha-synuclein (Homo sapiens) (UniProt P37840). The data set can be described thus: Inhibition of alpha-Synuclein (unknown origin) aggregation assessed as times difference in midpoint of aggregation at compound to protein molar ratio of 5:1 incubated for 36 hrs under shaking condition and measured every 6 hrs by Thioflavin T based fluorescence assay relative to control. Put shortly:
as §1

The next data set relates to Plasmodium falciparum. Put plainly: Antiplasmodial activity against Plasmodium falciparum 3D7 assessed as inhibition of parasite growth incubated for 72 hrs by DAPI staining based confocal microscopic analysis. The conditions noted are these: 3D7, 72 h. The format is functional, organism-based. The method, boiled down:
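P. falciparum 3D7 in imaging plates, 2% parasitemia, 0.3% hematocrit, 16-point dilution series 0.4 nM–40 µM (N=2), 72 h at 37 °C under 5% O2/5% CO2/90% N2. DAPI stain, confocal imaging. Percent inhibition normalised to in-plate 5 µM puromycin (positive) and 0.4% DMSO (negative) controls. IC50 from sigmoidal nonlinear regression.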

Data set [9] has as its system Staphylococcus aureus. Put plainly: Antibacterial activity against methicillin-sensitive Staphylococcus aureus ATCC 25923 assessed as inhibition of bacterial growth measured after 18 hrs by resazurin based fluorescent plate reader. The format is functional, organism-based. As to conditions: ATCC 25923, 18 h. Put shortly: as §2
Data set [10] has as its target Alpha-synuclein (Mus musculus) (UniProt O55042). The data set can be described thus: Inhibition of PFF-induced alpha-Synuclein aggregation in mouse primary midbrain culture assessed as decrease in tyrosine hydroxylase positive dopamine neuron with p-Syn aggregation at 0.5 uM incubated for 7 days by immunostaining analysis. The conditions noted are these: time 7.0 day.

Calls of active or inactive are those of the source. The calls are words filed in the database; no cut-off is given here. Where only a bound is given, the exact number is not on record here.

For the compound `O=C1C=C(c2ccc(O)cc2)[C@]2(O1)O[C@]1(OC(=O)C=C1c1ccc(O)cc1)C(c1ccc(O)cc1)=C2c1ccc(O)cc1`, the values for the inhibition in data set [1] and in data set [2] were 75.2% and 60%, respectively. The TIME in [3] is 6.2 h; in [8] it was 14.5 h. The Activity entry is on record as “Non-Toxic” in [4] and “Toxic” in the data set with HEK293. Moreover, in data set [5], the result was Active. Besides, the IC50 was more than 10 µM with Staphylococcus aureus [6], 5.1 µM with Plasmodium falciparum and more than 10 µM in the data set with Staphylococcus aureus [9]. Also, the selectivity ratio in data set [7] was 7.6.
Regarding `O=C1C=C(c2cc(Br)c(O)c(Br)c2)[C@]2(O1)O[C@]1(OC(=O)C=C1c1cc(Br)c(O)c(Br)c1)C(c1ccc(O)c(Br)c1)=C2c1ccc(O)c(Br)c1`, the inhibition in data set [1] amounted to 99.9%; in [2], 34.3%. In addition, the figures for the TIME in [3] and in [8] were 9.4 h and 10 h, respectively. Also, the Activity result is on record as “Non-Toxic” in data set [4] and “Toxic” in the data set with HEK293. The result in data set [5] was Active. Moreover, in data set [10], the inhibition result is “Active”. The IC50 in the data set on Staphylococcus aureus [6] and with Staphylococcus aureus [9] was more than 10 µM each time.
Consider `O=C1C=C(c2cc(Br)c(O)c(Br)c2)[C@]2(O1)O[C@]1(OC(=O)C=C1c1cc(Br)c(O)c(Br)c1)C(c1ccc(O)c(Br)c1)=C2c1ccc(O)cc1`, for which, in data set [5], the result was Active. The IC50 with Staphylococcus aureus [6] is 11.6 µM; in the data set on Staphylococcus aureus [9], 12.2 µM.
On to `O=C(O[C@@H]1Cc2c(O)cc(O)cc2O[C@@H]1c1cc(O)c(O)c(O)c1)c1cc(O)c(O)c(O)c1`, for which the inhibition in data set [1] turned out to be 98.9%. The TIME stood at 9.4 h in data set [3] and 11.1 h in data set [8]. Also, the result in [5] was Active.
Consider `O=C1C=C(c2ccc(O)c(Br)c2)[C@]2(O1)O[C@]1(OC(=O)C=C1c1ccc(O)c(Br)c1)C(c1ccc(O)c(Br)c1)=C2c1ccc(O)c(Br)c1`, for which, in [5], the result was Active.
For `O=C(O)c1cc2c([nH]c3ccc(Br)cc32)c(C(=O)c2cn(S(=O)(=O)O)c3ccc(Br)cc23)n1`, the Activity entry in the data set on HEK293 is “Toxic”. For the same compound, the selectivity ratio in data set [7] worked out at 2.66. Besides, the IC50 in the data set on Plasmodium falciparum is 15.1 µM.
Consider `O=C1C=C(c2cc(Br)c(O)c(Br)c2)[C@]2(O1)O[C@]1(OC(=O)C=C1c1cc(Br)c(O)c(Br)c1)C(c1cc(Br)c(O)c(Br)c1)=C2c1cc(Br)c(O)c(Br)c1`, for which the inhibition in [1] amounted to 89%; in [2], 13.3%. In addition, the TIME in [3] stood at 10 h; in data set [8], 13.7 h. For the same compound, the values for the Activity entry (in [4]; in the data set with HEK293) were “Non-Toxic” and “Toxic”, respectively. Also, the outcome in data set [5] was Active. The concentration for half-maximal inhibition (IC50) in the data set with Staphylococcus aureus [6] and in the data set on Staphylococcus aureus [9] was more than 10 µM each time.
Consider `O=C1C=C(c2cc(Br)c(O)c(Br)c2)[C@]2(O1)O[C@]1(OC(=O)C=C1c1ccc(O)cc1)C(c1ccc(O)c(Br)c1)=C2c1ccc(O)cc1`, for which the result in [5] was Active. Besides, the IC50 with Staphylococcus aureus [6] and with Staphylococcus aureus [9] was more than 10 µM each time.
Consider `O=C1C=C(c2ccc(O)cc2)[C@]2(O1)O[C@]1(OC(=O)C=C1c1ccc(O)cc1)C(c1ccc(O)c(Br)c1)=C2c1ccc(O)cc1`, for which the inhibition amounted to 92.9% in [1] and 24.9% in [2]. Further, the TIME is 2 h in [3] and 4 h in [8]. Also, in [5], the result was Active. Also, the values for the IC50 with Staphylococcus aureus [6] and in the data set on Staphylococcus aureus [9] were 16.1 µM and 10.8 µM, respectively.
In the case of `O=C1C=C(c2ccc(O)cc2)[C@]2(O1)O[C@@]1(OC(=O)C=C1c1ccc(O)cc1)C(c1ccc(O)cc1)=C2c1ccc(O)cc1`, the inhibition in [1] turned out to be 51.5%; in [2] it was 22.1%. Moreover, the values for the TIME in data set [3] and in data set [8] were 0 h and 2.3 h, respectively. Besides, the result in [5] was Active. Further, the IC50 in the data set with Staphylococcus aureus [6] and with Staphylococcus aureus [9] was more than 10 µM throughout.
Regarding `O=C1C=C(c2ccc(O)cc2)[C@]2(O1)O[C@]1(OC(=O)C=C1c1ccc(O)c(Br)c1)C(c1ccc(O)cc1)=C2c1ccc(O)cc1`, the values for the inhibition in [1] and in data set [2] were 97.6% and 39%, respectively. Further, the results for the TIME in [3] and in data set [8] were 1 h and 4 h, respectively. Besides, the outcome in [5] was Active. The IC50 with Staphylococcus aureus [6] and with Staphylococcus aureus [9] was more than 10 µM in each case.

As a reminder, the inhibition is the share of the control response that was lost under treatment. In general, IC50 refers to the point on the concentration scale where inhibition reaches its midpoint.
